pIC50: −log10 of the molar value.

The target in one test is T1, Aurora kinase A (Homo sapiens, UniProt O14965).
T1 sequence (O14965 whole entry): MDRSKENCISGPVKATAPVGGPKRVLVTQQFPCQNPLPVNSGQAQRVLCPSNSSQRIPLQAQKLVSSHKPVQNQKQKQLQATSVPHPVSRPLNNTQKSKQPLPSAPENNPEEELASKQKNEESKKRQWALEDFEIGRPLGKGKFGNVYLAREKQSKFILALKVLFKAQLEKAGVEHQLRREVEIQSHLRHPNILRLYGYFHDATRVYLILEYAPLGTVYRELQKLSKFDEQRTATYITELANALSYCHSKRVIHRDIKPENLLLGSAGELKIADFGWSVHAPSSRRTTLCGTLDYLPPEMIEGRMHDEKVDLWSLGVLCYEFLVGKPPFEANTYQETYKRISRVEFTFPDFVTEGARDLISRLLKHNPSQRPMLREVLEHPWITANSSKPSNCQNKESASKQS
Nature of the test: Inhibition of Aurora-A by microplate scintillation counting. Summed up: (§1)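 Substrates: tetra(LRRWSLG) for Aurora A/B; poly(Ala,Glu,Lys,Tyr)6:2:5:1 for PDGFRβ; poly(Glu,Tyr)4:1 for TIE2 and VEGFR2. Stopped with 2% H3PO4.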

Another test has as its target Aurora kinase B (Homo sapiens, UniProt Q96GD4). Nature of the test: Inhibition of Aurora-B by microplate scintillation counting. Summed up:
as §1

Test [1] has as its target Platelet-derived growth factor receptor beta (Homo sapiens, UniProt P09619). The test is described as follows: Inhibition of PDGFRbeta by microplate scintillation counting. An outline of the steps:
as §1

The target of test [2] is Receptor tyrosine-protein kinase erbB-2 (Homo sapiens, UniProt P04626). Nature of the test: Inhibition of ERBB2 by microplate scintillation counting. An outline of the steps:
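Radiometric FlashPlate assay using recombinant kinase (10–200 ng/well) with poly(Glu,Tyr)4:1 substrate. Buffer: 60 mM HEPES-NaOH pH 7.5, 3 mM MgCl2, 3 mM MnCl2, 3 µM orthovanadate, 1.2 mM DTT, PEG 20000, 1 µM [γ-33P]-ATP. Run 80 min at 30 °C, stopped with H3PO4, and 33P incorporation counted.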

Test [3] deals with Epidermal growth factor receptor (Homo sapiens, UniProt P00533). Nature of the test: Inhibition of wild type EGF-R by microplate scintillation counting.
Sequence of Epidermal growth factor receptor (P00533 whole entry): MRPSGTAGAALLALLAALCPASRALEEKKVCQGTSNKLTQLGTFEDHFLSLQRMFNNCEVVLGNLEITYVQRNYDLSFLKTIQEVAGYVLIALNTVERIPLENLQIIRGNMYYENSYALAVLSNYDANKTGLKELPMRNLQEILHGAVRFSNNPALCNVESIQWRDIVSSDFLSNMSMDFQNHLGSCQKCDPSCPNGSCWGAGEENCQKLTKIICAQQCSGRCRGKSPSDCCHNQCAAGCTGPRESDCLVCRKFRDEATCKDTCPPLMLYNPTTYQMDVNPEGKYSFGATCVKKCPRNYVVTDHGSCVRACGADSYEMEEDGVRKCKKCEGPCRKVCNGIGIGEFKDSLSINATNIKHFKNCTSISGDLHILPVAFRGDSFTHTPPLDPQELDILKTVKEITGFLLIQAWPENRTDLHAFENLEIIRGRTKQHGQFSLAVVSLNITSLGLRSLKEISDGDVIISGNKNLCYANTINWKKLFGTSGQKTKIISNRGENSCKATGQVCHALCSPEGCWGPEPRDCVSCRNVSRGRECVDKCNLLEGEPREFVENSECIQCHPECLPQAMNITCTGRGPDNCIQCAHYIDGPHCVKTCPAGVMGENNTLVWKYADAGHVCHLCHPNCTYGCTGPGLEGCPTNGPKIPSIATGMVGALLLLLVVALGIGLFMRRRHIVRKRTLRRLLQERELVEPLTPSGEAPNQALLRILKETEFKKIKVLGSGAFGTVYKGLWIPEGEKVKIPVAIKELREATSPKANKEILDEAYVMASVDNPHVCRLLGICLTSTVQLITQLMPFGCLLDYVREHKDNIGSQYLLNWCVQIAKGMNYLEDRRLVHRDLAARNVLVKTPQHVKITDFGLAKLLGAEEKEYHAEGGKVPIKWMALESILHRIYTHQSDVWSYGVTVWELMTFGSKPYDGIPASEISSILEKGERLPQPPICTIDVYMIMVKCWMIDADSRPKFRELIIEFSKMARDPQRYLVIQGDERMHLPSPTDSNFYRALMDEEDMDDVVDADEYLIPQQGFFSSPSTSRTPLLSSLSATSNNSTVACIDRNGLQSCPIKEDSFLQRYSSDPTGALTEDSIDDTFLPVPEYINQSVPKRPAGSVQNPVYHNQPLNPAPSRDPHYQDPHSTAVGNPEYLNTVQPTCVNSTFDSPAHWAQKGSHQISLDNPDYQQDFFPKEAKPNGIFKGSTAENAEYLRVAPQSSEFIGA
For the next test, the target named is Angiopoietin-1 receptor (Homo sapiens, UniProt Q02763). Nature of the test: Inhibition of TIE2 by microplate scintillation counting.
In test [4] the target is Vascular endothelial growth factor receptor 2 (Homo sapiens, UniProt P35968). The test is described as follows: Inhibition of VEGFR2 by microplate scintillation counting.
Sequence of Vascular endothelial growth factor receptor 2 (P35968 whole entry): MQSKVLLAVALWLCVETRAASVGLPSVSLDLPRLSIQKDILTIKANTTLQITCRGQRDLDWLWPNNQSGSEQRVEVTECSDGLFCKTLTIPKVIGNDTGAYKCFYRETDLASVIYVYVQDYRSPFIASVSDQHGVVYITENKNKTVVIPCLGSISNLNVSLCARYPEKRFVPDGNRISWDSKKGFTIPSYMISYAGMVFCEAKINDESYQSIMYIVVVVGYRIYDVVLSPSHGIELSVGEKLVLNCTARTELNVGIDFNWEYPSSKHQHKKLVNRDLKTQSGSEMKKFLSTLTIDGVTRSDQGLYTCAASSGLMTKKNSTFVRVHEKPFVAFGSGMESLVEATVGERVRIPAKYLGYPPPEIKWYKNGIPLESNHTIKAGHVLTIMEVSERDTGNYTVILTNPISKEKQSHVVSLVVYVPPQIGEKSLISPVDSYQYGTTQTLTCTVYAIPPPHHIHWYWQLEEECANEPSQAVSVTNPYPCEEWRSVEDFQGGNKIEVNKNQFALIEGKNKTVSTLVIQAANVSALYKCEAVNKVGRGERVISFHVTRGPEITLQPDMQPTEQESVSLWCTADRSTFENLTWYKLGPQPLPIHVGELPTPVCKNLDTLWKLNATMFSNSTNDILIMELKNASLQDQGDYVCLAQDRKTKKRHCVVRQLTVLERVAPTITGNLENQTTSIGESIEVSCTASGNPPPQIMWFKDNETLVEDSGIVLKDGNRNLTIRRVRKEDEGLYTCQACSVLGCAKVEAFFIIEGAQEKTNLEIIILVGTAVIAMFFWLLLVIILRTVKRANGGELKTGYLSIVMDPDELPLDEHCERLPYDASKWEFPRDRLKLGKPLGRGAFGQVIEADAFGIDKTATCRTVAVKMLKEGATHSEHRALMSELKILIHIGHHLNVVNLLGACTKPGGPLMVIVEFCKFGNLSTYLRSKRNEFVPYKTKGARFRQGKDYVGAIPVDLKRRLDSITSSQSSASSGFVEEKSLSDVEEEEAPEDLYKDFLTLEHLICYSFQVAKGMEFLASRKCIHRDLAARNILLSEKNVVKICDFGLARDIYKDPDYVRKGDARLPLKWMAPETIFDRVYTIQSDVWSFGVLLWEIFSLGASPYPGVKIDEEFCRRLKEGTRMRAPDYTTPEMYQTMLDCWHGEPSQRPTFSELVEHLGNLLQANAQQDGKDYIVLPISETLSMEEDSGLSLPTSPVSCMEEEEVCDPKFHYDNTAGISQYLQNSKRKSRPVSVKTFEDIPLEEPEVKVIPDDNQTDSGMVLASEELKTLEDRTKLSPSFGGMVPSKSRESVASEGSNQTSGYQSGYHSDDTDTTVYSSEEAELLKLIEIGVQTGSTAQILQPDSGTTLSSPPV

Sequence of Platelet-derived growth factor receptor beta (P09619 whole entry): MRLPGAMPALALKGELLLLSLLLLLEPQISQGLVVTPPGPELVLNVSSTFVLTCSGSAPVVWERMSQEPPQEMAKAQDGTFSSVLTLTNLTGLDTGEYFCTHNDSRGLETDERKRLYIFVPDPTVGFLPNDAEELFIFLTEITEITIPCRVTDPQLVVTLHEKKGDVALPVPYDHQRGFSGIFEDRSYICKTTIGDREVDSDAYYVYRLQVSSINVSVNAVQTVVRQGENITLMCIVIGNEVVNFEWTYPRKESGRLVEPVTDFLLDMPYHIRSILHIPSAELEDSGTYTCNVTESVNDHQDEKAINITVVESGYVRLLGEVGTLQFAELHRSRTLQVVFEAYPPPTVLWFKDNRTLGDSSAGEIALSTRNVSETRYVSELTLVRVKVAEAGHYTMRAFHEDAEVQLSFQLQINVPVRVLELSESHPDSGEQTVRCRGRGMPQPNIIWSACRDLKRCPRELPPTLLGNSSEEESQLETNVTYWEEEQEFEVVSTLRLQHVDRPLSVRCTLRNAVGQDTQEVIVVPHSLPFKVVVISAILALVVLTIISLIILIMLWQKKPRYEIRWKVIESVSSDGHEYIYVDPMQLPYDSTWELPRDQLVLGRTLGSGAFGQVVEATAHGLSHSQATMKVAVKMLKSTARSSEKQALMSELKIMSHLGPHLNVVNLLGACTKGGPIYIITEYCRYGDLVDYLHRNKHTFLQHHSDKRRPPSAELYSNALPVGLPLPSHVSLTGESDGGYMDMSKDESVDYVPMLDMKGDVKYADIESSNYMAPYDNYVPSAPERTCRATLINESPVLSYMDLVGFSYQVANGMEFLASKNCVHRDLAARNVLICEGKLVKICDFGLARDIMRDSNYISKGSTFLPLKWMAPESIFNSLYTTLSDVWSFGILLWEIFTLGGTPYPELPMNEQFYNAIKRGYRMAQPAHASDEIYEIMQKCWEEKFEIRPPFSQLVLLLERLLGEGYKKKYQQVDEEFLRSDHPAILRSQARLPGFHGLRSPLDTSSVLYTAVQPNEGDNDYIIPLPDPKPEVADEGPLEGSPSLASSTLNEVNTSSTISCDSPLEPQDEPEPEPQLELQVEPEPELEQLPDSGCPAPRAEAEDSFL
Sequence of Receptor tyrosine-protein kinase erbB-2 (P04626 whole entry): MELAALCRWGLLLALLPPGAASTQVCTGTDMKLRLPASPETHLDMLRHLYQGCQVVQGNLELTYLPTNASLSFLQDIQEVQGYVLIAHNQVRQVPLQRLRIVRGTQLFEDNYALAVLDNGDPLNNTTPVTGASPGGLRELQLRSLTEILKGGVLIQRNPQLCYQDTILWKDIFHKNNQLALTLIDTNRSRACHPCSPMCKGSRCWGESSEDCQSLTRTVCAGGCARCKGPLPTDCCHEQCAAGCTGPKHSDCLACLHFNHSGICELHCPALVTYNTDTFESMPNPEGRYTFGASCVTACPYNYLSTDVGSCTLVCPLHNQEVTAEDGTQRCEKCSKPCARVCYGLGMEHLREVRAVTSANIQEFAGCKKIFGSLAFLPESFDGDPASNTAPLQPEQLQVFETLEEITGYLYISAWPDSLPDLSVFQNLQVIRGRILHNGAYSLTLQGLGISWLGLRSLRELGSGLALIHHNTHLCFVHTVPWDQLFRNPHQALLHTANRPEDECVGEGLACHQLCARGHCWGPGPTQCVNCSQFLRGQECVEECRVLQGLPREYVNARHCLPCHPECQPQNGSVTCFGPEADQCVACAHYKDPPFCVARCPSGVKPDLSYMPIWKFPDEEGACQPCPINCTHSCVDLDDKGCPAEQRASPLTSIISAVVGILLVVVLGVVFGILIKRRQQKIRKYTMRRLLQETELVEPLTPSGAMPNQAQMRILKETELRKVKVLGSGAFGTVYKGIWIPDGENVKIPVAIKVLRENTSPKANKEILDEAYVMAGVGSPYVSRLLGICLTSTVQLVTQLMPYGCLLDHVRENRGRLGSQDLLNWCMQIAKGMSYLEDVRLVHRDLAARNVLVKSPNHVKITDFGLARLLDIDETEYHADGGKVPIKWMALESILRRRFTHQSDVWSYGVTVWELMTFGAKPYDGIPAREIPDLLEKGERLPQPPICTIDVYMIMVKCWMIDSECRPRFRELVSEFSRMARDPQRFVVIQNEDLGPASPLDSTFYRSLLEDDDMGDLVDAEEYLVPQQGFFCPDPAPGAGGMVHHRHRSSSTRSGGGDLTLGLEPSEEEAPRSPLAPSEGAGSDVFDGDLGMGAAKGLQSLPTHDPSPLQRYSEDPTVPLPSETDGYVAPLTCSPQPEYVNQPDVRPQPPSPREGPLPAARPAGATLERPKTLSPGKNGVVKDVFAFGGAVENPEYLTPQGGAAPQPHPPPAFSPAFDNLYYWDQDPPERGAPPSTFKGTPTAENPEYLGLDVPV

One may read the pIC50 as the IC50 on a negative log10 scale, so that one unit is a factor of ten. In the case of `COc1cc2ncnc(Nc3ccc(-c4nc5ccccc5s4)cc3)c2cc1OCCCN1CCN(C)CC1`, the pIC50 against Aurora kinase A is 6.96; against Aurora kinase B, 6.29; in test [1] it was 5.42; in test [2], 5.66.

As for `COc1cc2ncnc(Nc3ccc(-c4nc5ccccc5s4)cc3O)c2cc1OCCCN1CCN(C)CC1`, the pIC50 at Aurora kinase A is 6.10; against Aurora kinase B, 6.10; in test [1], less than 5.00; in test [3] it was 6.64; in test [2], 5.64; at Angiopoietin-1 receptor it was 6.06.

Turning to `COc1cc2ncnc(Nc3ccc(-c4nc5ccccc5s4)cc3F)c2cc1OCCCN1CCN(C)CC1`, the pIC50 at Aurora kinase A is 6.41; against Aurora kinase B it was 6.39; in test [1], 5.00; in test [3], 5.35; in test [2], less than 5.00; against Angiopoietin-1 receptor it was 6.44.

As for `COc1cc(-c2nc3ccccc3s2)ccc1Nc1ncnc2cc(OC)c(OCCCN3CCN(C)CC3)cc12`, the pIC50 against Aurora kinase A is 5.89; on Aurora kinase B, 5.72; in test [1] it was less than 5.00; in test [3], less than 5.00; in test [2] it was less than 5.00; against Angiopoietin-1 receptor, 5.21.

Regarding `COc1cc2ncnc(Nc3ccc(-c4nc5ccccc5s4)c(OC)c3)c2cc1OCCCN1CCN(C)CC1`, the pIC50 at Aurora kinase A was 5.80; at Aurora kinase B it was less than 5.00; in test [1], 5.42; in test [3] it was 7.82; in test [2], 7.33; at Angiopoietin-1 receptor, 5.85.

On to `COc1cc2ncnc(Nc3ccc(-c4nc5cc(C(F)(F)F)ccc5s4)cc3)c2cc1OCCCN1CCN(C)CC1`, for which the pIC50 against Aurora kinase A was 5.92; at Aurora kinase B it was 5.68; in test [1], less than 5.00; in test [3] it was less than 5.00; in test [2], less than 5.00; on Angiopoietin-1 receptor, less than 5.00.

For `COc1cc2ncnc(Nc3ccc(-c4nc5ccccc5s4)cc3O)c2cc1OC`, the pIC50 on Aurora kinase A was less than 5.00; at Aurora kinase B it was 5.38; in test [3], 5.66; in test [4], 5.16.

For the molecule `COc1cc2ncnc(Nc3ccc(-c4nc5cc(Cl)ccc5s4)cc3)c2cc1OCCCN1CCN(C)CC1`, the pIC50 is 6.40 against Aurora kinase A; 6.30 on Aurora kinase B; 5.00 in test [1]; less than 5.00 in test [3]; less than 5.00 in test [2]; 5.40 against Angiopoietin-1 receptor.

With `COc1cc2ncnc(Nc3ccc(-c4nc5ccccc5s4)c(F)c3)c2cc1OCCCN1CCN(C)CC1`, the pIC50 on Aurora kinase A is 6.70; at Aurora kinase B, 6.17; in test [1], 5.06; in test [3], 5.64; in test [2], less than 5.00; against Angiopoietin-1 receptor it was 5.51.

Take `COc1cc2ncnc(Nc3ccc(-c4nc5ccccc5s4)c(Cl)c3)c2cc1OCCCN1CCN(C)CC1`: the negative logarithm of the IC50 (pIC50) was 6.16 against Aurora kinase A; 5.32 at Aurora kinase B; 5.11 in test [1]; 7.36 in test [3]; 6.74 in test [2]; 6.29 at Angiopoietin-1 receptor.

For `COc1cc2ncnc(Nc3ccc(-c4nc5ccccc5s4)cc3C)c2cc1OCCCN1CCN(C)CC1`, the pIC50 was 5.03 on Aurora kinase A; less than 5.00 against Aurora kinase B; less than 5.00 in test [1]; 5.85 in test [3]; 5.23 in test [2]; 6.46 on Angiopoietin-1 receptor.

In the case of `COc1cc2ncnc(Nc3ccc(-c4nc5ccccc5s4)c(O)c3)c2cc1OCCCN1CCN(C)CC1`, the negative-log IC50 (pIC50) against Aurora kinase A was 6.52; at Aurora kinase B, 6.19; in test [1] it was 5.00; in test [3], 5.48; in test [2] it was less than 5.00; against Angiopoietin-1 receptor, 5.28.

In the case of `COc1cc(-c2nc3ccccc3s2)ccc1Nc1ncnc2cc(OC)c(OC)cc12`, the pIC50 against Aurora kinase A was less than 5.00; against Aurora kinase B it was less than 5.00; in test [3] it was 7.20; in test [4] it was less than 5.00.

The molecule `COc1cc2ncnc(Nc3ccc(-c4nc5ccccc5s4)cc3)c2cc1OC` gave a pIC50 in test [4] of 5.20.

Source of the values: ChEMBL document CHEMBL1152560, “Substituted 2-arylbenzothiazoles as kinase inhibitors: hit-to-lead optimization” (Bioorg Med Chem, 2009).
